Laboratory results published in ChEMBL document CHEMBL1141749, “Nitrogen-containing compounds from Salvia miltiorrhiza” (2005).

What was measured:
Assay type in all cases: functional
Conditions in all cases: for CC50: read-out: CD50 (the source's name)
[1] = test system: OVCAR-3; test: Cytotoxicity against human OVCAR-3 cells by MTT assay
In short: (§1)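 MTT colorimetric read-out. The value is reported as CD50.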

[2] = test system: HepG2; test: Cytotoxicity against human HepG2 cells by MTT assay; in short: as §1
[3] = test system: HeLa; test: Cytotoxicity against human HeLa cells by MTT assay; in short: as §1

Row | SMILES | CC50 [1] | CC50 [2] | CC50 [3] | Activity [1] | Activity [2] | Activity [3]
1 | Cc1nc2c3c(c4ccc5c(c4c2o1)CCCC5(C)C)OCC3C (stereo unspecified) | 126 µM | 121 µM | 108 µM | – | – | –
2 | C[C@H]1COC2=C1C(=O)C(=O)c1c2ccc2c1CCCC2(C)C [CRYPTOTANSHINONE] | 9.12 µM | 29.7 µM | 17.2 µM | – | – | –
3 | Cc1nc2c(o1)c1c3c(ccc1c1occ(C)c21)C(C)(C)CCC3 [NEOSALVIANEN] | 74.6 µM | 59.2 µM | 63.9 µM | – | – | –
4 | CC(C)C1=Cc2ccc3c4c([nH]c(c24)C1=O)C(=O)CC3(C)C [SALVIADIONE] | 169 µM | 137 µM | 178 µM | – | – | –
5 | Cc1nc2c(o1)c1c(C)coc1c1ccc3c(c12)CCCC3(C)C [SALVIANEN] | 39.5 µM | 30.4 µM | 32.3 µM | Dose-dependent effect | Dose-dependent effect | Dose-dependent effect
6 | Cc1coc2c1C(=O)C(=O)c1c-2ccc2c1CCCC2(C)C [TANSHINONE IIA] | 9.52 µM | 26.5 µM | 8.5 µM | – | – | –
